AI-2 QS modul: modulates the Vibrio harveyi AI-2 quorum sensing system; hit rate 0.4% among 300,000; AID 2094; activity change, % at 7.5 µM; Vibrio harveyi JMH597 AI-2 luminescence/OD600 ratio, 9 h; stronger effect = lower value; strain lacks LuxN and CqsS sensors; 0 = neutral-control median; in the data active = activity change below about -75%, passing the limit was not always enough; inconclusive = no clear call, values can overlap the other calls;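 also: luminescence divided by OD600 gain over 9 h not by final OD600 alone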
HTR2A ag: mouse HTR2A agonism via beta-arrestin recruitment. P35363. hit rate 0.66% among 360,000. CHO-K1 mHTR2A beta-arrestin complementation, luminescence; percent of 30 µM serotonin response. activation, % at 7.6 µM;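 active = activation above a run cutoff, the mean activation of all tested compounds plus 3 SD, cut at about 14% in these data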;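 also: 0% = plate median of compound wells and 100% = 30 µM serotonin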
MsrA inh: inhibitors of bovine MsrA; purified bovine MsrA, absorbance read-out; inhibition, % at 15.5 µM; hit rate 0.75% among 360,000;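 also: 0% = vehicle wells with enzyme and 100% = reference inhibitor wells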
AHR activator: activators of human aryl hydrocarbon receptor; P35869; AID 2796; AHR-responsive luciferase reporter cells, luminescence; hit rate 2.5% among 320,000; activation, % at 5 µM; in the data active = activation above about 47%;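 also: 0% = vehicle wells and 100% = reference agonist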
Target sequence (P35869 whole entry, looked up): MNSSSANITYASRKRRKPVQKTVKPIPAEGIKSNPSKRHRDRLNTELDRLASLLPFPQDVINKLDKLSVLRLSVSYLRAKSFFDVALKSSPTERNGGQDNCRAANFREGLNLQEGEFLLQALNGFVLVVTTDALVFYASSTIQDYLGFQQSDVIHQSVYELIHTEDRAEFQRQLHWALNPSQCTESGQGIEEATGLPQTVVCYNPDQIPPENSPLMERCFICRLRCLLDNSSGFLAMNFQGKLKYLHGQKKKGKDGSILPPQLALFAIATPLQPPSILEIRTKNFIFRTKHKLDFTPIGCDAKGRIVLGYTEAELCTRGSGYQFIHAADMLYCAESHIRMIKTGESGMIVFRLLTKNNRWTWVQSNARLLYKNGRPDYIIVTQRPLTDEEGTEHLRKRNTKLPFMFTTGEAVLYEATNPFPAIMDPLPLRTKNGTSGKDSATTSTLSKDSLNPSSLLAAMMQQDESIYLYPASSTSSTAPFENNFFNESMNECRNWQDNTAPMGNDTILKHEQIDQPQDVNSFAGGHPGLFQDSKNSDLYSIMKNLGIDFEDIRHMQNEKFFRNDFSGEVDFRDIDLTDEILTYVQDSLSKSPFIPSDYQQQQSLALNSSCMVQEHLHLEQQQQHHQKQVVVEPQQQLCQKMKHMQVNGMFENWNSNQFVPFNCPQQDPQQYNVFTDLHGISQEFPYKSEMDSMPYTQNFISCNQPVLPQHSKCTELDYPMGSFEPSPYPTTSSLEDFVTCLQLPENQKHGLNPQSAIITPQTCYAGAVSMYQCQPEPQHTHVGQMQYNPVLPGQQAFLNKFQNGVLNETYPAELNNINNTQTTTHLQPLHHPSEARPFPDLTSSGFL
bovine MsrA act: bovine methionine sulfoxide reductase A activation; purified bovine MsrA, absorbance read-out; activation, % at 10.6 µM; hit rate 0.3% among 360,000; in the data active = activation above about 7.5%;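 also: 0% = vehicle and 100% = reference activator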
TbMetRS inhib: Trypanosoma brucei MetRS inhibition; purified T. brucei MetRS, ATP depletion, Kinase-Glo luminescence; inhibition, % at 11.9 µM; hit rate 0.4% among 360,000;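 active = inhibition above a per-plate cutoff of the control wells' mean inhibition plus 3 SD, cut at about 5.5% in these data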;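 also: 0% = DMSO wells median and 100% = median of wells with control inhibitor compound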
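Test system: purified T. brucei MetRS enzyme. Also added: ATP, methionine and E. coli bulk tRNA substrates. Compound: 11.9 µM single point. Schedule: 15 min enzyme-compound preincubation, 2 h reaction, 10 min detection, 25 °C. Signal: luciferase luminescence of residual ATP, Kinase-Glo. Evaluation: percent inhibition versus plate control medians. Controls: DMSO wells, low control.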
AHR act cf: confirmation of human aryl hydrocarbon receptor activators | shares compounds with AHR activator | human cells, AHR-responsive luciferase reporter, luminescence | activation, % at 9 µM | hit rate 87% among 2,300; in the data active = activation above about 49%;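 also: HepG2 hepatoma cells carrying a DRE-driven firefly luciferase reporter; 0% = vehicle wells and 100% = reference agonist wells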
PXR counter: activates human PXR in AHR activator counter-screen; activation, % at 11.6 µM; hit rate 88% among 2,300; cell-based PXR reporter, luciferase luminescence; shares compounds with AHR activator; in the data active = activation above about 11%;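 also: human hepatoma DPX-2 cells expressing full-length human PXR; 0% = DMSO and 100% = reference agonist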
TbMetRS confirm: Trypanosoma brucei MetRS inhibition confirmed | shares compounds with TbMetRS inhib | T. brucei MetRS enzyme, luminescence (ATP depletion) | inhibition, % at 11.9 µM | hit rate 93% among 1,400 | AID 624412; in the data active = inhibition above about 7%
Jurkat tox: counter-screen for T. brucei MetRS inhibitors: Jurkat cell cytotoxicity; hit rate 12% among 1,400; inhibition, % at 8.3 µM; shares compounds with TbMetRS inhib; Jurkat cells viability, ATP luminescence; in the data active = inhibition above about 15%;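 also: 0% = vehicle and 100% = reference inhibitor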
TbMetRS FP orth: orthogonal test for Trypanosoma brucei MetRS inhibitors; inhibition, % at 11.9 µM; hit rate 44% among 1,400; shares compounds with TbMetRS inhib; purified T. brucei MetRS, fluorescence polarization; in the data active = inhibition above about 17%;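 also: 0% = vehicle wells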
MsrA conf: confirmation of bovine MsrA inhibitors. shares compounds with MsrA inh. purified bovine MsrA, absorbance read-out. inhibition, % at 15.5 µM. hit rate 41% among 2,300;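 also: coupled to thioredoxin reductase with NADPH and selenocystamine and DMSO as substrate; 0% = vehicle only and 100% = full effect of reference inhibitor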
* hit, by the source's call; ? = inconclusive; . = no result shown. The list is not random: actives were taken first. Their share in the collection is about 4.4%. Rule as the data show it, unless noted: active = inhibition above about 4.5%; inactive = the rest.

SMILES	AI-2 QS modul	HTR2A ag	MsrA inh	AHR activator	bovine MsrA act	TbMetRS inhib	AHR act cf	PXR counter	MsrA conf	others
Cc1nnc(N/N=C/c2ccc(-c3ccccc3F)o2)n1N	25	-4	6.1*	109*	1	0	75*	24*	6.0*
CCOc1ccc(C(=O)Nc2cccc(-c3nc4ccccc4[nH]3)c2C)cc1[N+](=O)[O-]	31	-2	-1	0	-8	-1	.	.	.
COc1ccc2nc(C)cc(N/N=C/c3ccc(F)cc3)c2c1	7	2	42*	80*	-7	-1	69*	.	54*
Cc1ccc(/C=N/NC(=O)c2cccs2)s1	23	8	6.7*	130*	-6	-1	45	28*	4.9*
CCOc1ncccc1C(=O)Nc1ccc2c(c1)OCO2	15	-3	5.0*	110*	-3	0	130*	32*	5
O=C(N/N=C/c1sc(N2CCOCC2)nc1-c1ccccc1)c1ccc(O)cc1	21	-5	17*	95*	-5	0	49*	11*	10*
CC1(C)CC(=O)C=C(NCc2ccccc2)C1	24	-2	1	0	-8	-1	.	.	.
O=C(c1cnn2c(C(F)F)cc(-c3ccccc3)nc12)N1CCc2ccccc2C1	2	-3	0	1	-2	0	.	.	.
Cn1cc(/C=C(\NC(=O)c2ccccc2)C(=O)N2CCOCC2)c2ccccc21	1	2	5.7*	85*	-5	0	33	87*	3
CC(C)NC(=O)C1(C)CCN1Cc1ccc(C(F)(F)F)cc1 (stereo not drawn)	.	-7	0	.	1	0	.	.	.
CCc1nnc(NC(=O)/C=C/c2ccco2)s1	6	1	6.8*	93*	-8	0	59*	58*	6.2*
Cc1cc(=O)oc2c(C)c(OCC(=O)N3CCN(c4cccc(Cl)c4)CC3)ccc12	45	-4	1	-3	-4	1	.	.	.
COc1cccc(N=c2oc3ccccc3cc2-c2nc3ccccc3[nH]2)c1	4	3	5.2*	92*	-3	-1	132*	23*	1
O=C(N/N=C/c1ccc2c(c1)OCO2)c1ccc(Br)o1	13	-1	7.5*	175*	-4	0	120*	22*	8.3*
Fc1ccccc1/C=N/Nc1ncnc2nc[nH]c12	3	0	8.9*	130*	-5	0	83*	40*	4
COc1ccccc1/C=C1\SC(N2CCC(C)CC2)=NC1=O	22	-1	3	22	-7	-1	.	.	.
N#C/C(=C\c1cccn1S(=O)(=O)c1cccc(C#N)c1)S(=O)(=O)c1ccc(F)cc1	.	0	1	.	-2	1	.	.	.
COC(=O)c1cc2c(c3c4cc(OC)ccc4n(S(=O)(=O)c4ccc(F)cc4)c13)C(=O)N(CC(C)C)C2	.	.	1	.	.	.	.	.	.
Fc1cccc(/C=N/Nc2ncnc3nc[nH]c23)c1	1	2	5.2*	105*	-4	-1	78*	33*	4
O=C(O)c1ccc(CNC(=O)c2ccc3c(c2)C(=O)N(Cc2cccnc2)C3=O)cc1	43	3	-1	.	-7	0	.	.	.
CCn1nc(NC(=O)CC(C)C)c2cc3cccc(C)c3nc21	11	-4	1	8	-8	-1	.	.	.
COc1cc2nc3c4ccccc4n(CC#N)c3nc2cc1OC	16	.	-1	.	.	.	.	.	.
CN(C)c1ccc(NC2=C(Cl)C(=O)c3ccccc3C2=O)cc1	?	0	8.2*	135*	-1	-1	76*	13*	3
CCCc1ccc(-c2c(C)sc(N)c2C#N)cc1	27	0	5.3*	97*	-3	27*	104*	13*	-1	TbMetRS confirm=17*;Jurkat tox=11;TbMetRS FP orth=8
O=C(N/N=C/c1ccc(F)cc1)c1cc(-c2ccc3c(c2)OCO3)n[nH]1	-8	-7	1	39	-3	0	.	.	.
SMILES	AI-2 QS modul	HTR2A ag	MsrA inh	AHR activator	bovine MsrA act	TbMetRS inhib	AHR act cf	PXR counter	MsrA conf	others
COc1ccc(-c2cc(C#N)nc(Oc3ccc(Cl)cc3)n2)cc1	8	2	-1	4	-5	0	.	.	.
Cc1nn(-c2ccc(Cl)c(Cl)c2)c(=O)c2ccccc12	0	3	0	16	2	-1	.	.	.
COc1cc(/C=N/NC(=S)NC2CC3CCC2C3)ccc1O (stereo not drawn)	57	-3	2	6	-3	0	.	.	.
Cn1cc(C(=O)N/N=C/C(Br)=C/c2ccccc2)ccc1=O	9	-3	6.7*	116*	-7	-1	143*	11*	5.7*
Cc1cc(NC(=O)Cc2c(C)[nH]c3ccccc23)ccc1Oc1cccnc1	.	.	1	.	.	.	.	.	.
O=C1COc2ccc(S(=O)(=O)N3CCCC3)cc2N1	30	-2	-1	1	-2	0	.	.	.
O=C(Nc1ccc2c(c1)OCO2)c1c(Cl)nc2sccn12	12	-5	10*	114*	1	0	154*	53*	3
CCN(CC)c1ccc(/C=N/NC(=O)C2CC2)cc1	15	-2	5.8*	85*	-5	0	77*	44*	5.5*
Cc1nnc(Nc2ccccn2)c2ccccc12	31	-9	5.5*	148*	-6	-1	143*	58*	1
CC(C)OC(=O)/C(=C/c1ccc2c(c1)c1ccccc1n2C)NC(=O)c1ccccc1	51	5	4.8*	80*	-13	-1	97*	183*	3
CNc1oc(/C=C/c2ccccc2)nc1C#N	7	0	4.8*	136*	-5	0	112*	18*	4.6*
Cc1[nH][nH]c(=O)c1C=Nc1ccc(C(F)(F)F)cc1	25	-2	-2	39	-1	-1	.	.	.
CCCn1c(O)c(N=NC(=O)c2ccco2)c2ccccc21	29	-1	4.7*	87*	-1	0	88*	50*	5.3*
CC(C)c1ccc(NC(=O)COC(=O)C2CC3C=CC2C3)cc1 (stereo not drawn)	.	-2	0	3	-5	-1	.	.	.

High-throughput results from PubChem BioAssay.
